Reference: ChEMBL document CHEMBL1156500, “Characterization of the metabolic activation of hepatitis C virus nucleoside inhibitor beta-D-2'-Deoxy-2'-fluoro-2'-C-methylcytidine (PSI-6130) and identification of a novel active 5'-triphosphate species” (J Biol Chem, 2007)

Legend:
Hepatocyte [1] = test: Drug uptake in human hepatocyte at 250 uM after 24 hrs assessed per 10^6 cells; assay type: ADME, cell-based; conditions: hepatocytes
Outline: (§1)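 Primary human hepatocytes from 3 donors were plated on collagen and recovered for ≥18 h. They were exposed for 24 h, in duplicate, to 0–250 μM drug: 3H-labelled material diluted with unlabelled compound. Total intracellular radioactivity and individual phosphates were measured in methanol extracts by SAX HPLC with radiometric detection. Results are pmol/10^6 cells, mean ± S.D.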

Hepatocyte [2] = test: Drug uptake in human hepatocyte at 100 uM after 24 hrs assessed per 10^6 cells; assay type: ADME, cell-based; conditions: hepatocytes; outline: as §1
Hepatitis C virus = test: Antiviral activity against HCV 1b Con1 in 2209-23 cells after 72 hrs by luciferase based replicon assay; assay type: functional, organism-based, Hepacivirus hominis; conditions: genotype 1b Con 1, 2209-23, 72 h
Outline: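 Huh7-derived 2209-23 cells carrying a bicistronic genotype 1b Con1 subgenomic HCV replicon with a Renilla luciferase reporter of RNA replication. Cells were exposed to compound for 72 h, and dose-dependent reduction of luciferase activity was measured to give IC50.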

Hepatocyte [3] = test: Drug uptake in human hepatocyte at 2 uM after 1 hr assessed per 10^6 cells; assay type: ADME, cell-based; conditions: hepatocytes
Outline: (§2)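 Primary human hepatocytes from 4 donors were plated at 1.5 million cells/well on collagen and recovered for ≥18 h. They were dosed with 3H-labelled drug at 2 μM (10 μCi/ml) for 1–72 h, in duplicate, at 37°C. Cold 60% methanol extracts were run on SAX ion-exchange HPLC with radiometric detection and compared with reference standards. Results are pmol/10^6 cells, mean ± S.D.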

Hepatocyte [4] = test: Drug uptake in human hepatocyte at 2 uM after 6 hrs assessed per 10^6 cells; assay type: ADME, cell-based; conditions: hepatocytes; outline: as §2
Hepatocyte [5] = test: Drug uptake in human hepatocyte at 2 uM after 16 hrs assessed per 10^6 cells; assay type: ADME, cell-based; conditions: hepatocytes; outline: as §2
Hepatocyte [6] = test: Drug uptake in human hepatocyte at 2 uM after 24 hrs assessed per 10^6 cells; assay type: ADME, cell-based; conditions: hepatocytes
Hepatocyte [7] = test: Drug uptake in human hepatocyte at 2 uM after 48 hrs assessed per 10^6 cells; assay type: ADME, cell-based; conditions: hepatocytes; outline: as §2
Hepatocyte [8] = test: Drug uptake in human hepatocyte at 2 uM after 72 hrs assessed per 10^6 cells; assay type: ADME, cell-based; conditions: hepatocytes; outline: as §2
Hepatocyte [9] = test: Drug uptake in human hepatocyte at 2 uM after 6 hrs assessed as 4-amino-1-((2R,3R,4R,5R)-3-fluoro-4-hydroxy-5-(hydroxymethyl)-3-methyl-tetrahydrofuran-2-yl)pyrimitrin-2(1H)-one tri phosphate level per 10^6 cells; assay type: ADME, cell-based; conditions: hepatocytes; outline: as §2
Hepatocyte [10] = test: Drug uptake in human hepatocyte at 2 uM after 16 hrs assessed as 4-amino-1-((2R,3R,4R,5R)-3-fluoro-4-hydroxy-5-(hydroxymethyl)-3-methyl-tetrahydrofuran-2-yl)[…]-2(1H)-one tri phosphate level per 10^6 cells; assay type: ADME, cell-based; conditions: hepatocytes; outline: as §2
Hepatocyte [11] = test: Drug uptake in human hepatocyte at 2 uM after 24 hrs assessed as 4-amino-1-((2R,3R,4R,5R)-3-fluoro-4-hydroxy-5-(hydroxymethyl)-3-methyl-tetrahydrofuran-2-yl)[…]-2(1H)-one tri phosphate level per 10^6 cells; assay type: ADME, cell-based; conditions: hepatocytes; outline: as §2
Hepatocyte [12] = test: Drug uptake in human hepatocyte at 2 uM after 48 hrs assessed as 4-amino-1-((2R,3R,4R,5R)-3-fluoro-4-hydroxy-5-(hydroxymethyl)-3-methyl-tetrahydrofuran-2-yl)pyrimitrin-2(1H)-one tri phosphate level per 10^6 cells; assay type: ADME, cell-based; conditions: hepatocytes; outline: as §2
Hepatocyte [13] = test: Drug uptake in human hepatocyte at 2 uM after 72 hrs assessed as 4-amino-1-((2R,3R,4R,5R)-3-fluoro-4-hydroxy-5-(hydroxymethyl)-3-methyl-tetrahydrofuran-2-yl)pyrimitrin-2(1H)-one tri phosphate level per 10^6 cells; assay type: ADME, cell-based; conditions: hepatocytes; outline: as §2
Hepatocyte [14] = test: Drug uptake in human hepatocyte at 2 uM after 6 hrs assessed as 1-((2R,3R,4R,5R)-3-fluoro-4-hydroxy-5-(hydroxymethyl)-3-methyl-tetrahydrofuran-2-yl)pyrimitrine-2,4(1H,3H)-trione tri phosphate level per 10^6 cells; assay type: ADME, cell-based; conditions: hepatocytes; outline: as §2
Hepatocyte [15] = test: Drug uptake in human hepatocyte at 100 uM after 24 hrs assessed as 1-((2R,3R,4R,5R)-3-fluoro-4-hydroxy-5-(hydroxymethyl)-3-methyl-tetrahydrofuran-2-yl)pyrimidine-2,4(1H,3H)-dione di phosphate level per 10^6 cells; assay type: ADME, cell-based; conditions: hepatocytes; outline: as §1
Hepatocyte [16] = test: Drug uptake in human hepatocyte at 250 uM after 24 hrs assessed as 1-((2R,3R,4R,5R)-3-fluoro-4-hydroxy-5-(hydroxymethyl)-3-methyl-tetrahydrofuran-2-yl)pyrimidine-2,4(1H,3H)-dione di phosphate level per 10^6 cells; assay type: ADME, cell-based; conditions: hepatocytes; outline: as §1
Hepatocyte [17] = test: Drug uptake in human hepatocyte at 2 uM after 24 hrs assessed as 4-amino-1-((2R,3R,4R,5R)-3-fluoro-4-hydroxy-5-(hydroxymethyl)-3-methyl-tetrahydrofuran-2-yl)pyrimidin-2(1H)-one tri phosphate level per 10^6 cells; assay type: ADME, cell-based; conditions: hepatocytes; outline: as §1
Hepatocyte [18] = test: Drug uptake in human hepatocyte at 10 uM after 24 hrs assessed as 4-amino-1-((2R,3R,4R,5R)-3-fluoro-4-hydroxy-5-(hydroxymethyl)-3-methyl-tetrahydrofuran-2-yl)pyrimidin-2(1H)-one tri phosphate level per 10^6 cells; assay type: ADME, cell-based; conditions: hepatocytes; outline: as §1
Hepatocyte [19] = test: Drug uptake in human hepatocyte at 25 uM after 24 hrs assessed as 4-amino-1-((2R,3R,4R,5R)-3-fluoro-4-hydroxy-5-(hydroxymethyl)-3-methyl-tetrahydrofuran-2-yl)pyrimidin-2(1H)-one tri phosphate level per 10^6 cells; assay type: ADME, cell-based; conditions: hepatocytes; outline: as §1
Hepatocyte [20] = test: Drug uptake in human hepatocyte at 50 uM after 24 hrs assessed as 4-amino-1-((2R,3R,4R,5R)-3-fluoro-4-hydroxy-5-(hydroxymethyl)-3-methyl-tetrahydrofuran-2-yl)pyrimidin-2(1H)-one tri phosphate level per 10^6 cells; assay type: ADME, cell-based; conditions: hepatocytes; outline: as §1
Hepatocyte [21] = test: Drug uptake in human hepatocyte at 100 uM after 24 hrs assessed as 4-amino-1-((2R,3R,4R,5R)-3-fluoro-4-hydroxy-5-(hydroxymethyl)-3-methyl-tetrahydrofuran-2-yl)pyrimidin-2(1H)-one tri phosphate level per 10^6 cells; assay type: ADME, cell-based; conditions: hepatocytes; outline: as §1
Hepatocyte [22] = test: Drug uptake in human hepatocyte at 250 uM after 24 hrs assessed as 4-amino-1-((2R,3R,4R,5R)-3-fluoro-4-hydroxy-5-(hydroxymethyl)-3-methyl-tetrahydrofuran-2-yl)pyrimidin-2(1H)-one tri phosphate level per 10^6 cells; assay type: ADME, cell-based; conditions: hepatocytes; outline: as §1

C[C@@]1(F)[C@H](O)[C@@H](CO)O[C@H]1n1ccc(N)nc1=O
Drug uptake (Hepatocyte [1]): 3591.3 pmol | Drug uptake (Hepatocyte [2]): 1529.9 pmol | IC50 (Hepatitis C virus): 600 nM | Drug uptake (Hepatocyte [3]): 30.4 pmol | Drug uptake (Hepatocyte [4]): 32.9 pmol | Drug uptake (Hepatocyte [5]): 34.4 pmol | Drug uptake (Hepatocyte [6]): 36.4 pmol | Drug uptake (Hepatocyte [7]): 31.9 pmol | Drug uptake (Hepatocyte [8]): 34.6 pmol | Drug uptake (Hepatocyte [9]): 0.6 pmol | Drug uptake (Hepatocyte [10]): 0.7 pmol | Drug uptake (Hepatocyte [11]): 1.1 pmol | Drug uptake (Hepatocyte [12]): 1.3 pmol | Drug uptake (Hepatocyte [13]): 1 pmol | Drug uptake (Hepatocyte [14]): 0.3 pmol | Drug uptake (Hepatocyte [15]): 34.7 pmol | Drug uptake (Hepatocyte [16]): 40.9 pmol | Drug uptake (Hepatocyte [17]): 1.4 pmol | Drug uptake (Hepatocyte [18]): 5.6 pmol | Drug uptake (Hepatocyte [19]): 11.3 pmol | Drug uptake (Hepatocyte [20]): 18.7 pmol | Drug uptake (Hepatocyte [21]): 34.3 pmol | Drug uptake (Hepatocyte [22]): 40.4 pmol
